Key:
T47D = test: Cytotoxicity against human T47D cells assessed as cell growth at 10 uM after 48 hrs by SRB assay; format: functional; details: read-out: Activity
Procedure, shortened: (§1)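 First stage of the NCI 60 human tumour cell line screen, with each compound tested at a single dose of 10. Cellular protein measured by sulforhodamine B colorimetry after 48 h drug exposure. Growth is calculated against a time-zero cell control and against plates not exposed to drug.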

BT-549 [1] = test: Cytotoxicity against human BT549 cells assessed as cell growth at 10 uM after 48 hrs by SRB assay; format: functional; details: BT-549, 48 h, read-out: Activity
Procedure, shortened: (§2)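 NCI 60-cell-line screen, first stage: compound at a single dose of […] (unit as printed) for 48 h. Cellular protein was measured by sulforhodamine B colorimetry. Growth was determined using a time-zero cell control and plates not exposed to drug.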

MDA-MB-231 = test: Cytotoxicity against human MDA-MB-231 cells assessed as cell growth at 10 uM after 48 hrs by SRB assay; format: functional; details: MDA-MB-231, 48 h, read-out: Activity
Procedure, shortened: (§3)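 First stage of the NCI 60 human tumour cell line screen: a single dose is tested against every line. Cell growth is read as cellular protein by sulforhodamine B colorimetry after 48 h of drug exposure, with reference to a time-zero control and to untreated plates.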

TK-10 = test: Cytotoxicity against human TK10 cells assessed as cell growth at 10 uM after 48 hrs by SRB assay; format: functional; details: TK-10, 48 h, read-out: Activity; procedure, shortened: as §1
ACHN = test: Cytotoxicity against human ACHN cells assessed as cell growth at 10 uM after 48 hrs by SRB assay; format: functional; details: read-out: Activity
[2] = Cytotoxicity against human NCI-ADR-RES cells assessed as cell growth at 10 uM after 48 hrs by SRB assay; format: functional; details: read-out: Activity; procedure, shortened: as §3
OVCAR-8 = test: Cytotoxicity against human OVCAR8 cells assessed as cell growth at 10 uM after 48 hrs by SRB assay; format: functional; details: OVCAR-8, 48 h, read-out: Activity; procedure, shortened: as §3
SK-MEL-28 = test: Cytotoxicity against human SK-MEL-28 cells assessed as cell growth at 10 uM after 48 hrs by SRB assay; format: functional; details: SK-MEL-28, 48 h, read-out: Activity; procedure, shortened: as §3
M14 = test: Cytotoxicity against human M14 cells assessed as cell growth at 10 uM after 48 hrs by SRB assay; format: functional; details: M14, 48 h, read-out: Activity; procedure, shortened: as §2
LOX IMVI = test: Cytotoxicity against human LOXIMVI cells assessed as cell growth at 10 uM after 48 hrs by SRB assay; format: functional; details: read-out: Activity; procedure, shortened: as §2
SNB-75 = test: Cytotoxicity against human SNB75 cells assessed as cell growth at 10 uM after 48 hrs by SRB assay; format: functional; details: SNB-75, 48 h, read-out: Activity; procedure, shortened: as §1
SNB-19 = test: Cytotoxicity against human SNB19 cells assessed as cell growth at 10 uM after 48 hrs by SRB assay; format: functional; details: SNB-19, 48 h, read-out: Activity; procedure, shortened: as §1
SF-295 = test: Cytotoxicity against human SF295 cells assessed as cell growth at 10 uM after 48 hrs by SRB assay; format: functional; details: SF-295, 48 h, read-out: Activity; procedure, shortened: as §3
SW-620 = test: Cytotoxicity against human SW620 cells assessed as cell growth at 10 uM after 48 hrs by SRB assay; format: functional; details: SW-620, 48 h, read-out: Activity; procedure, shortened: as §1
COLO 205 = test: Cytotoxicity against human COLO205 cells assessed as cell growth at 10 uM after 48 hrs by SRB assay; format: functional; details: COLO 205, 48 h, read-out: Activity
NCI-H522 = test: Cytotoxicity against human NCI-H522 cells assessed as cell growth at 10 uM after 48 hrs by SRB assay; format: functional; details: NCI-H522, 48 h, read-out: Activity; procedure, shortened: as §3
NCI-H322M [3] = test: Cytotoxicity against human NCI-H322M cells assessed as cell growth at 10 uM after 48 hrs by SRB assay; format: functional; details: read-out: Activity; procedure, shortened: as §3
NCI-H23 = test: Cytotoxicity against human NCI-H23 cells assessed as cell growth at 10 uM after 48 hrs by SRB assay; format: functional; details: NCI-H23, 48 h, read-out: Activity; procedure, shortened: as §3
NCI-H226 = test: Cytotoxicity against human NCI-H226 cells assessed as cell growth at 10 uM after 48 hrs by SRB assay; format: functional; details: NCI-H226, 48 h, read-out: Activity; procedure, shortened: as §3
HOP-62 = test: Cytotoxicity against human HOP62 cells assessed as cell growth at 10 uM after 48 hrs by SRB assay; format: functional; details: HOP-62, 48 h, read-out: Activity; procedure, shortened: as §2
A549 = test: Cytotoxicity against human A549 cells assessed as cell growth at 10 uM after 48 hrs by SRB assay; format: functional; details: A549, 48 h, read-out: Activity
[4] = target: Telomerase reverse transcriptase (Homo sapiens) (UniProt O14746); test: Inhibition of human tert transcriptional activity assessed as SEAP activity at 10 uM after 24 hrs by SEAP reporter assay; parameters: scale not given: the % may be the effect or the level left
Procedure, shortened: (§4)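 Reporter assay for hTERT transcriptional activity using secreted alkaline phosphatase. About 2 × 10³ cells per well were grown for 24 h at 37 °C, then given fresh medium. Buffer was added to the medium: 2 M diethanolamine, 1 mM MgCl2 and 20 mM L-homoarginine. p-Nitrophenyl phosphate was added to 12 mM final. The rate of absorbance increase was read at 405 nm.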

[5] = target: Telomerase reverse transcriptase (Homo sapiens) (UniProt O14746); test: Inhibition of human tert transcriptional activity assessed as SEAP activity at 1 uM after 24 hrs by SEAP reporter assay; parameters: scale not given: the % may be the effect or the level left; procedure, shortened: as §4
[6] = Cytotoxicity against human H1299 cells assessed as cell viability at 100 uM after 48 hrs by MTT assay; format: functional; details: NCI-H1299, 48 h, read-out: Activity
Procedure, shortened: (§5)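 About 2×10³ H1299 cells per well were grown for 24 h at 37 °C in 5% CO2. Compound was dissolved in DMSO immediately before use, diluted in complete medium and left on cells for 48 h. MTT was then added for 4 h at 37 °C, followed by SDS/DMF lysis buffer for 16 h at 37 °C. Absorbance was read at 550 nm.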

[7] = Cytotoxicity against human H1299 cells assessed as cell viability at 10 uM after 48 hrs by MTT assay; format: functional; details: NCI-H1299, 48 h, read-out: Activity; procedure, shortened: as §5
[8] = Cytotoxicity against human H1299 cells assessed as cell viability at 1 uM after 48 hrs by MTT assay; format: functional; details: NCI-H1299, 48 h, read-out: Activity; procedure, shortened: as §5
BT-549 [9] = test: Cytotoxicity against human BT549 cells assessed as growth inhibition after 48 hrs by SRB assay; format: functional
Procedure, shortened: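 NCI 60-cell-line five-dose screen at […]. Drug exposure was 48 h, followed by sulforhodamine B protein staining. GI50, TGI and LC50 were calculated against a time-zero control and untreated plates, with dose–response curves plotted from log10 concentration.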

NCI-H322M [10] = test: Cytotoxicity against human NCI-H322M cells assessed as growth inhibition after 48 hrs by SRB assay; format: functional
Procedure, shortened: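 NCI 60-cell-line screen, five-dose stage: each cell line exposed for 48 h to five concentrations spanning five log steps; cellular protein measured by sulforhodamine B colorimetry. A time-zero cell control and plates without drug are used to derive GI50, TGI and LC50 from log-concentration dose-response curves.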

Chain of Telomerase reverse transcriptase (Homo sapiens) (O14746 whole entry): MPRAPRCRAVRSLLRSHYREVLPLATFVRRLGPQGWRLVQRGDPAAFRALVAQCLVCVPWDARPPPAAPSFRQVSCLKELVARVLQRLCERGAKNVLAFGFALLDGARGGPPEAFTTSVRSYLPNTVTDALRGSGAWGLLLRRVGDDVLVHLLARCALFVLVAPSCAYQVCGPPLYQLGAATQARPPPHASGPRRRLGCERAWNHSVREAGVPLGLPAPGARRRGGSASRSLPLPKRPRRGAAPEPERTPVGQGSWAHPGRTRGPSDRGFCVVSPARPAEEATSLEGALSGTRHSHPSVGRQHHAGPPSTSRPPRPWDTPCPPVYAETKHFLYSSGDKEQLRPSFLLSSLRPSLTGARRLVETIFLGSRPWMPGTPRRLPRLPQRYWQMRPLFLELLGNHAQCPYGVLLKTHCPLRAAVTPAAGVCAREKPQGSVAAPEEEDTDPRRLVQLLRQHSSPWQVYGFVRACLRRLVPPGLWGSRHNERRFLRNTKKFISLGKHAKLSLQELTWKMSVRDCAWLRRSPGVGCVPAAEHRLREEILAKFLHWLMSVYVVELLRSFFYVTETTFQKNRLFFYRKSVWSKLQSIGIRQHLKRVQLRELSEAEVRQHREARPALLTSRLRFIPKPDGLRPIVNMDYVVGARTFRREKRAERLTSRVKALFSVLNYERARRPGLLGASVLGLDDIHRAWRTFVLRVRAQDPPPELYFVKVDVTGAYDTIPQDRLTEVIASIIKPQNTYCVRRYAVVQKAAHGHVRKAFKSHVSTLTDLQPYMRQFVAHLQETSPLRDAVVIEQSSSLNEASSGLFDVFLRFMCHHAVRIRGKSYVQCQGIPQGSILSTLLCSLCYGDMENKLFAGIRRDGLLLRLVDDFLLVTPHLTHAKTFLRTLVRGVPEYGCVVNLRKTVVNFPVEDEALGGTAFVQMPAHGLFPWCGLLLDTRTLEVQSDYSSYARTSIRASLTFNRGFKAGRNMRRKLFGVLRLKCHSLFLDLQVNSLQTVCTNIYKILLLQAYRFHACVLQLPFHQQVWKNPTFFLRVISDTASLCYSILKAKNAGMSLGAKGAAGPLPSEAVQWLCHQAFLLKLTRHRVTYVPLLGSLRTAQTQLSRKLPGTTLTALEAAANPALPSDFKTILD

| Structure (SMILES) | growth at 10 µM (T47D) | growth at 10 µM (BT-549 [1]) | growth at 10 µM (MDA-MB-231) | growth at 10 µM (TK-10) | growth at 10 µM (ACHN) | growth at 10 µM [2] | growth at 10 µM (OVCAR-8) | growth at 10 µM (SK-MEL-28) | growth at 10 µM (M14) | growth at 10 µM (LOX IMVI) | growth at 10 µM (SNB-75) | growth at 10 µM (SNB-19) | growth at 10 µM (SF-295) | growth at 10 µM (SW-620) | growth at 10 µM (COLO 205) | growth at 10 µM (NCI-H522) | growth at 10 µM (NCI-H322M [3]) | growth at 10 µM (NCI-H23) | growth at 10 µM (NCI-H226) | growth at 10 µM (HOP-62) | further results |
| --- | --- | --- | --- | --- | --- | --- | --- | --- | --- | --- | --- | --- | --- | --- | --- | --- | --- | --- | --- | --- | --- |
| O=C1c2ccccc2C(=O)c2c1ccc1nc3n(c21)CCS3 | 73.1% | 87.9% | 94% | 58.8% | 59.4% | 84.1% | 75.4% | 109% | 78.5% | 65.9% | 95.6% | 74.5% | 78.6% | 69.3% | 95.2% | 80.6% | 72.1% | 84.3% | 80.5% | 85.3% | growth at 10 µM (A549): 81.2%; Activity [4]: 53%; Activity [5]: 107%; viability at 100 µM [6]: 99%; viability at 10 µM [7]: 128%; viability at 1 µM [8]: 115% |
| CCSc1nc2ccc3c(c2[nH]1)C(=O)c1ccccc1C3=O | 30.8% | 55.8% | 84.8% | 74.1% | 37.6% | 85.7% | 96.8% | 97.7% | 67.1% | 36.7% | 73.3% | 87.9% | 101% | 84.5% | 71.8% | 78.6% | 33.4% | 87.4% | 62.1% | 95.6% | growth inhibition (GI) (BT-549 [9]): Dose-dependent effect; GI50 (BT-549 [9]; BT-549, 48 h): 9.34 µM; LC50 (concentration killing 50% of cells) (BT-549 [9]; BT-549, 48 h): > 100 µM; TGI (BT-549 [9]; BT-549, 48 h): > 100 µM; GI50 (NCI-H322M [10]): 3.24 µM; LC50 (concentration killing 50% of cells relative to time zero) (NCI-H322M [10]): > 100 µM; TGI (NCI-H322M [10]): > 100 µM; growth inhibition (GI) (NCI-H322M [10]): Dose-dependent effect; growth at 10 µM (A549): 101%; Activity [4]: 90%; Activity [5]: 100%; viability at 100 µM [6]: 73%; viability at 10 µM [7]: 127%; viability at 1 µM [8]: 109% |
| O=C1c2ccccc2C(=O)c2c1ccc1[nH]c(=S)[nH]c21 | 81.9% | 114% | 108% | 112% | 96.2% | 110% | 140% | 118% | 101% | 84% | 101% | 91.3% | 118% | 97.6% | 104% | 96.1% | 96.3% | 113% | 83.7% | 96.7% | growth at 10 µM (A549): 118%; Activity [4]: 100%; Activity [5]: 97%; viability at 100 µM [6]: 54%; viability at 10 µM [7]: 99%; viability at 1 µM [8]: 101% |

From ChEMBL document CHEMBL3120102, “Structure-based design, synthesis and biological evaluation of novel anthra[1,2-d]imidazole-6,11-dione homologues as potential antitumor agents” (2013)
